What all share (type): ADME
What all share (details): recombinant enzyme

In series [1] the target is T1, UDP-glucuronosyltransferase 1A3 (Homo sapiens, UniProt P35503).
T1 sequence (P35503 whole entry): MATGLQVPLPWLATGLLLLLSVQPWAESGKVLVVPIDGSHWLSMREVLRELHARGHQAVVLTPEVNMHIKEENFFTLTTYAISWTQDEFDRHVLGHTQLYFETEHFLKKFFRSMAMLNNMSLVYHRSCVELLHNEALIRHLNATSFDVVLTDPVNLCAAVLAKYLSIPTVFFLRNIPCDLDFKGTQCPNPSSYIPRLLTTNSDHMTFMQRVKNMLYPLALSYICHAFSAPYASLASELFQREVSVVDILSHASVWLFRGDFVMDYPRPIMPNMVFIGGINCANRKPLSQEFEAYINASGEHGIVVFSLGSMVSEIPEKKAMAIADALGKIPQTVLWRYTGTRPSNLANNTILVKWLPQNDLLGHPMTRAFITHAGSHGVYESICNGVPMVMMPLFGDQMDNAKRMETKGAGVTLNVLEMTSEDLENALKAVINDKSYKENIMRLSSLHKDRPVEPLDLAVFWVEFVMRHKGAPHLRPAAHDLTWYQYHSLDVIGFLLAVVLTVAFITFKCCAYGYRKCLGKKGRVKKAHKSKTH
The series is described as follows: Drug metabolism assessed as recombinant human C-terminal His-tagged UGT1A3-mediated 13-epiestradiol-3-glucuronide formation at 200 uM after 15 to 60 mins by HPLC analysis in presence of UDPGA. The procedure, abridged:
(§1)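 Screening at a single substrate concentration of 200 μM, in triplicate. The reaction used 5 or 50 µg of UGT-enriched insect cell membranes in 50 mM phosphate pH 7.4 with 10 mM MgCl₂ and 5 mM UDPGA, 10% final DMSO. Incubation was 15–60 min at 37°C. Perchloric acid stopped the reaction and supernatants were analysed by HPLC. Controls lacked UDPGA. Rates were normalized to relative UGT expression level.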

The target in series [2] is T2, UDP-glucuronosyltransferase 2B4 (Homo sapiens, UniProt P06133).
T2 sequence (P06133 whole entry): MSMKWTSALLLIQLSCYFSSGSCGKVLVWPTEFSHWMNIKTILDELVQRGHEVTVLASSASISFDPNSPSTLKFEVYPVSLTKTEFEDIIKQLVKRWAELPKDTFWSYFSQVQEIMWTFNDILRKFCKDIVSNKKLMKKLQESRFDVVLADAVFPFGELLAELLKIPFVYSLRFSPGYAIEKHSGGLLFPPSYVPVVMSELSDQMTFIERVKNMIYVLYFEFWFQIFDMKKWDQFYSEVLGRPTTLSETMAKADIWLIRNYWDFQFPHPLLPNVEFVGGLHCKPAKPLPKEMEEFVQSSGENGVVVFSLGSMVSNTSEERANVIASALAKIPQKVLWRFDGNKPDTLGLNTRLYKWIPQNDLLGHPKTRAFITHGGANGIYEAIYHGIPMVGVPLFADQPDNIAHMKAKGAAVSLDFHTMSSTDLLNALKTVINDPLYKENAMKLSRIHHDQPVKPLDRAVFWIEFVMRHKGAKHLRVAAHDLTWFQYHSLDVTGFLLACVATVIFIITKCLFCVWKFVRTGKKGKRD
The series is described as follows: Drug metabolism assessed as recombinant human C-terminal His-tagged UGT2B4-mediated estriol-16-glucuronide formation after 15 to 60 mins by Michaelis-Menten equation analysis in presence of UDPGA.

Series [3] has as its target T1, UDP-glucuronosyltransferase 1A3. Description: Drug metabolism assessed as recombinant human C-terminal His-tagged UGT1A3-mediated estradiol-3-glucuronide formation at 200 uM after 15 to 60 mins by HPLC analysis in presence of UDPGA. The procedure, abridged:
as §1

Series [4] addresses T3, UDP-glucuronosyltransferase 1A1 (Homo sapiens, UniProt P22309).
T3 sequence (P22309 whole entry): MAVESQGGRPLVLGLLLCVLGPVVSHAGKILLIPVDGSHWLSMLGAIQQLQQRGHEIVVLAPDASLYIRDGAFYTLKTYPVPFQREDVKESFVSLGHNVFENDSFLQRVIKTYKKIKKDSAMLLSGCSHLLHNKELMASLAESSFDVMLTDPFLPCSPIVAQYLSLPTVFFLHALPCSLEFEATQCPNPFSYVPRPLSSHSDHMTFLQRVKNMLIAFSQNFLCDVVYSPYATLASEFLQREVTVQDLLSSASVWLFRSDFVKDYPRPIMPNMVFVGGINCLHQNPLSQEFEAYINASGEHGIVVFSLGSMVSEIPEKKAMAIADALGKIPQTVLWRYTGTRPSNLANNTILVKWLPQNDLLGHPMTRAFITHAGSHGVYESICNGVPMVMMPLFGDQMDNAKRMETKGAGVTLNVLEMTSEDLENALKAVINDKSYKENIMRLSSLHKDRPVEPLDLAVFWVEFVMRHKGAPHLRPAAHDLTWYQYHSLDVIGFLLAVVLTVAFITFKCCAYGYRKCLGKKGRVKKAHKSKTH
Description: Drug metabolism assessed as recombinant human C-terminal His-tagged UGT1A1-mediated 17-epiestriol-3-glucuronide formation at 200 uM after 15 to 60 mins by HPLC analysis in presence of UDPGA. In short, it runs like this: as §1

Series [5] concerns the target T1, UDP-glucuronosyltransferase 1A3. Description: Drug metabolism assessed as recombinant human C-terminal His-tagged UGT1A3-mediated 17-epiestriol-3-glucuronide formation at 200 uM after 15 to 60 mins by HPLC analysis in presence of UDPGA. The procedure, abridged: as §1
Series [6] addresses T4, UDP-glucuronosyltransferase 2B17 (Homo sapiens, UniProt O75795).
T4 sequence (O75795 whole entry): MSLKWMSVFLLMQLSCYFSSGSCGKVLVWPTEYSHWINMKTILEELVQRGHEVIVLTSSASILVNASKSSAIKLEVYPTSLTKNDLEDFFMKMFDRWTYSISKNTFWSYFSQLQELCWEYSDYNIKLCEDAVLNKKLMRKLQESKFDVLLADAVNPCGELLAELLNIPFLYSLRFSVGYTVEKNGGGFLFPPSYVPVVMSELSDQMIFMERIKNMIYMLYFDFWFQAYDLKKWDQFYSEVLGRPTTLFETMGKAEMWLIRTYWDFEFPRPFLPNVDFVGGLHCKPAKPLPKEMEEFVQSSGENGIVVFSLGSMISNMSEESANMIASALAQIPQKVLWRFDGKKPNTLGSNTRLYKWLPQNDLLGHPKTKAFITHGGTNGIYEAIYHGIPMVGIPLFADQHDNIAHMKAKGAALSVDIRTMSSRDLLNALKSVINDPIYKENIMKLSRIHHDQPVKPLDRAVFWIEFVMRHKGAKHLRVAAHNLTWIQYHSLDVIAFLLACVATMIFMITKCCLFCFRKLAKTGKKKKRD
Description: Drug metabolism assessed as recombinant human C-terminal His-tagged UGT2B17-mediated 17-epiestriol glucuronide metabolite formation after 15 to 60 mins by HPLC analysis in presence of UDPGA.

As for `C[C@@]12CC[C@@H]3c4ccc(O)cc4CC[C@H]3[C@@H]1CC[C@@H]2O`, the Drug metabolism entry in series [1] was “metabolite_detected”.
In the case of `C[C@]12CC[C@@H]3c4ccc(O)cc4CC[C@H]3[C@@H]1C[C@@H](O)[C@@H]2O` [ESTRIOL], the Drug metabolism in series [2] is given as 4 pmol/min/mg.
`C[C@]12CC[C@@H]3c4ccc(O)cc4CC[C@H]3[C@@H]1CC[C@@H]2O` [ESTRADIOL]: the Drug metabolism result in series [3] is on record as “metabolite_detected”.
For the molecule `C[C@]12CC[C@@H]3c4ccc(O)cc4CC[C@H]3[C@@H]1C[C@@H](O)[C@H]2O`, the figures for the Drug metabolism entry in series [4], in series [5] and in series [6] were “metabolite_detected”, “metabolite_detected” and “metabolite_not_detected”, respectively.

The values are drawn from ChEMBL document CHEMBL3525985, “Regiospecificity and stereospecificity of human UDP-glucuronosyltransferases in the glucuronidation of estriol, 16-epiestriol, 17-epiestriol, and 13-epiestradiol” (Drug Metab Dispos, 2013).
